{"source": "paper PMC9322450", "about": "(Angewandte Chemie (International ed. in English), 2022)", "key": {"[1]": {"type": "in vitro ADME, mouse", "procedure,_shortened": "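Mouse epidermis punches (C57BL/6-type, ≈6 mm diameter, 1 mm thick) incubated with test compound at 4.85 μM in PBS for 24 h. Supernatant sampled over time, diluted 100-fold, added to a group-I S. aureus agr YFP reporter strain making native AIP. Fluorescence normalized to vehicle (100%) and media (0%) controls, n=3 independent experiments; remaining active compound estimated from an earlier dose-response curve.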"}, "S. aureus": {"tested_on": "S. aureus", "assay": "murine open-wound model of S. aureus infection", "type": "in vivo, mouse", "settings": "even at relatively high concentrations (e.g. 10 μM)"}}}
{"substance": "AIP-III D4A", "values": [{"measurement": "loss of active compound", "setting": "[1]; after 24 h with mouse tissue in PBS, start 4.85 μM", "result": "~ 95%"}, {"measurement": "loss of inhibitory activity in the absence of mouse tissue", "setting": "[1]; control without tissue, 24 hr", "result": "no loss of inhibitory activity"}, {"measurement": "loss of activity with heat-treated tissue", "setting": "[1]; tissue sample heat treated at 80 °C for 15 min before addition of compound", "result": "loss of activity could be prevented"}, {"measurement": "benefit on wound healing", "setting": "S. aureus", "result": "only a limited benefit on wound healing"}]}
